tested on: MCF7; assay: Cytotoxicity against human MCF7 cells assessed as reduction in cell viability after 48 hrs by Hoechst 33342 staining based HCS assay; type: functional; conditions: Homo sapiens, MCF7, 48 h; read-out: EC50; call rule not given here

SMILES | EC50
C[C@H](O)[C@@H](NC(=O)[C@H](Cc1ccc(OCc2ccccc2)cc1)NC(=O)OC(C)(C)C)C(=O)N[C@@H](C[C@]1(O)C(=O)Nc2ccccc21)C(=O)NCc1ccccc1 | 9 µM

tested on: NCI-H727; assay: Cytotoxicity against human NCI-H727 cells assessed as reduction in cell viability after 48 hrs by Hoechst 33342 staining based HCS assay; type: functional; conditions: nci-h727
In short: (§1)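 Cells were grown at 37 °C, 5% CO2 in medium with 10% FBS, 1% penicillin-streptomycin, 2 mM glutamine: DMEM for HuH7, MDA-MB-231 and fibroblasts, EMEM for Caco2, McCoy's for HCT116, RPMI for PC3 and NCI-H727. 4000 cells/well were seeded and dosed 24 h later at 0.1-25 μM final, from DMSO stocks. After 48 h they were fixed in ethanol/acetic acid and Hoechst-stained nuclei were counted by imaging. Survival is relative to DMSO. EC50 came from dose-response curves.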

SMILES | EC50
C[C@H](O)[C@@H](NC(=O)[C@H](Cc1ccc(OCc2ccccc2)cc1)NC(=O)OC(C)(C)C)C(=O)N[C@@H](C[C@]1(O)C(=O)Nc2ccccc21)C(=O)NCc1ccccc1 | Not Active

biological target: T1, Proteasome subunit beta type-8 (Homo sapiens) (UniProt P28062); assay: Inhibition of human 20S immunoproteasome beta-5 at 50 uM using Suc-LLVY-AMC as substrate incubated for 15 mins measured for 45 mins by fluorescence assay relative to control; conditions: not given
T1 sequence (whole entry): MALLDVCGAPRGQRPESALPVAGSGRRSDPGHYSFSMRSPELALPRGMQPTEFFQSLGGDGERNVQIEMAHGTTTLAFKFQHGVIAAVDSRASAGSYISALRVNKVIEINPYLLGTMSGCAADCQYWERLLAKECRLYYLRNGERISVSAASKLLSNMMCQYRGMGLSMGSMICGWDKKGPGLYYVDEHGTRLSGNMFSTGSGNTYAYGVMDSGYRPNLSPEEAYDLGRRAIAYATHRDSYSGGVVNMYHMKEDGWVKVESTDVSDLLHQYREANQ
In short: (§2)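 Human 20S cCP or iCP (0.3 nM) was exposed to compound (0.001-50 μM) for 15 min in pH 8 buffer of 20 mM Tris-HCl, 10% glycerol, 0.01% SDS, 2% DMSO. Suc-LLVY-AMC at 20 μM followed. Fluorescence (ex 360/em 460 nm) was read 45 min at 37 °C versus untreated enzyme.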

SMILES | inhibition
C[C@H](O)[C@@H](NC(=O)[C@H](Cc1ccc(OCc2ccccc2)cc1)NC(=O)OC(C)(C)C)C(=O)N[C@@H](C[C@]1(O)C(=O)Nc2ccccc21)C(=O)NCc1ccccc1 | > 85%

biological target: T2, Proteasome Macropain subunit MB1 (Homo sapiens, UniProt P28074); assay: Inhibition of human 20S constitutive proteasome beta-5 using Suc-LLVY-AMC as substrate incubated for 15 mins measured for 45 mins by fluorescence assay; conditions: not given; in short: as §2
T2 sequence (P28074 whole entry): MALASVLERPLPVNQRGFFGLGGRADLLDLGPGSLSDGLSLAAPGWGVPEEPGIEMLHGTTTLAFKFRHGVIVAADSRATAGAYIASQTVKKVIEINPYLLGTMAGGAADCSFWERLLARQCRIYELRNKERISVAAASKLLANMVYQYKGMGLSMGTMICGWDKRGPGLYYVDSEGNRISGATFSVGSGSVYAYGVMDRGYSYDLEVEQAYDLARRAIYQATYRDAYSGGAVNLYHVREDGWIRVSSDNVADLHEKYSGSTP

SMILES | IC50
C[C@H](O)[C@@H](NC(=O)[C@H](Cc1ccc(OCc2ccccc2)cc1)NC(=O)OC(C)(C)C)C(=O)N[C@@H](C[C@]1(O)C(=O)Nc2ccccc21)C(=O)NCc1ccccc1 | 0.125 µM

tested on: HCT-116; assay: Cytotoxicity against human HCT116 cells assessed as reduction in cell viability after 48 hrs by Hoechst 33342 staining based HCS assay; type: functional; conditions: Homo sapiens, HCT-116, 48 h; read-out: EC50; in short: as §1

SMILES | EC50
C[C@H](O)[C@@H](NC(=O)[C@H](Cc1ccc(OCc2ccccc2)cc1)NC(=O)OC(C)(C)C)C(=O)N[C@@H](C[C@]1(O)C(=O)Nc2ccccc21)C(=O)NCc1ccccc1 | 9 µM

biological target: T3, Proteasome subunit beta type-10 (Homo sapiens) (UniProt P40306); assay: Inhibition of human 20S immunoproteasome beta-2 at 50 uM using BocLRR-AMC as substrate incubated for 15 mins measured for 45 mins by fluorescence assay relative to control; conditions: not given
T3 sequence (whole entry): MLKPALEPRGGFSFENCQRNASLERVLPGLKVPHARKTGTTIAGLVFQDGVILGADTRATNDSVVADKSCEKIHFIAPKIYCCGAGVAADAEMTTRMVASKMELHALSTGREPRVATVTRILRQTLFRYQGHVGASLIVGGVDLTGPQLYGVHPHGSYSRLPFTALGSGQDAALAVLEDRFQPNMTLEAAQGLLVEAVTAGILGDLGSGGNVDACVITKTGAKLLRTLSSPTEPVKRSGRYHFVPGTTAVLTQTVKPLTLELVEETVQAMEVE

SMILES | inhibition
C[C@H](O)[C@@H](NC(=O)[C@H](Cc1ccc(OCc2ccccc2)cc1)NC(=O)OC(C)(C)C)C(=O)N[C@@H](C[C@]1(O)C(=O)Nc2ccccc21)C(=O)NCc1ccccc1 | > 85%

biological target: T4, Proteasome subunit beta type-10 (Homo sapiens, UniProt P40306); assay: Inhibition of human 20S immunoproteasome beta-2 using BocLRR-AMC as substrate incubated for 15 mins measured for 45 mins by fluorescence assay; conditions: not given
T4 sequence (P40306 whole entry): T3 sequence (whole entry)

SMILES | IC50
C[C@H](O)[C@@H](NC(=O)[C@H](Cc1ccc(OCc2ccccc2)cc1)NC(=O)OC(C)(C)C)C(=O)N[C@@H](C[C@]1(O)C(=O)Nc2ccccc21)C(=O)NCc1ccccc1 | 5.8 µM

biological target: T5, Proteasome subunit beta type-8 (Homo sapiens, UniProt P28062); assay: Inhibition of human 20S immunoproteasome beta-5 using Suc-LLVY-AMC as substrate incubated for 15 mins measured for 45 mins by fluorescence assay; conditions: not given; in short: as §2
T5 sequence (P28062 whole entry): T1 sequence (whole entry)

SMILES | IC50
C[C@H](O)[C@@H](NC(=O)[C@H](Cc1ccc(OCc2ccccc2)cc1)NC(=O)OC(C)(C)C)C(=O)N[C@@H](C[C@]1(O)C(=O)Nc2ccccc21)C(=O)NCc1ccccc1 | 0.2 µM

tested on: PC-3; assay: Cytotoxicity against human PC3 cells assessed as reduction in cell viability after 48 hrs by Hoechst 33342 staining based HCS assay; type: functional; conditions: Homo sapiens, PC-3, 48 h; read-out: EC50; in short: as §1

SMILES | EC50
C[C@H](O)[C@@H](NC(=O)[C@H](Cc1ccc(OCc2ccccc2)cc1)NC(=O)OC(C)(C)C)C(=O)N[C@@H](C[C@]1(O)C(=O)Nc2ccccc21)C(=O)NCc1ccccc1 | 10 µM

biological target: T6, Proteasome subunit beta type-9 (Homo sapiens, UniProt P28065); assay: Inhibition of human 20S immunoproteasome beta-1 using Ac-PAL-AMC as substrate incubated for 15 mins measured for 45 mins by fluorescence assay; conditions: not given
T6 sequence (P28065 whole entry): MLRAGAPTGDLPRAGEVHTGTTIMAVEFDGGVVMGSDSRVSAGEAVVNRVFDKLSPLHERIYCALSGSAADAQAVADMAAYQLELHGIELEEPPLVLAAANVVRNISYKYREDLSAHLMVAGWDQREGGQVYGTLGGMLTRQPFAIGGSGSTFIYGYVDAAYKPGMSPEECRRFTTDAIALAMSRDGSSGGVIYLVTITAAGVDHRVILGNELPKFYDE
In short: (§3)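 Human 20S immunoproteasome (0.3 nM) was given 15 min with compound (0.001-50 μM) in pH 8 buffer of 20 mM Tris-HCl, 10% glycerol, 0.01% SDS, 2% DMSO. Ac-PAL-AMC at 50 μM was the substrate. Fluorescence (ex 360/em 460 nm) was followed 45 min at 37 °C relative to control.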

SMILES | IC50
C[C@H](O)[C@@H](NC(=O)[C@H](Cc1ccc(OCc2ccccc2)cc1)NC(=O)OC(C)(C)C)C(=O)N[C@@H](C[C@]1(O)C(=O)Nc2ccccc21)C(=O)NCc1ccccc1 | 8.8 µM

biological target: T7, Proteasome Macropain subunit MB1 (Homo sapiens) (UniProt P28074); assay: Inhibition of human 20S constitutive proteasome beta-5 at 50 uM using Suc-LLVY-AMC as substrate incubated for 15 mins measured for 45 mins by fluorescence assay relative to control; conditions: not given; in short: as §2
T7 sequence (whole entry): T2 sequence (P28074 whole entry)

SMILES | inhibition
C[C@H](O)[C@@H](NC(=O)[C@H](Cc1ccc(OCc2ccccc2)cc1)NC(=O)OC(C)(C)C)C(=O)N[C@@H](C[C@]1(O)C(=O)Nc2ccccc21)C(=O)NCc1ccccc1 | > 85%

biological target: T8, Proteasome subunit beta type-9 (Homo sapiens) (UniProt P28065); assay: Inhibition of human 20S immunoproteasome beta-1 at 50 uM using Ac-PAL-AMC as substrate incubated for 15 mins measured for 45 mins by fluorescence assay relative to control; conditions: not given; in short: as §3
T8 sequence (whole entry): T6 sequence (P28065 whole entry)

SMILES | inhibition
C[C@H](O)[C@@H](NC(=O)[C@H](Cc1ccc(OCc2ccccc2)cc1)NC(=O)OC(C)(C)C)C(=O)N[C@@H](C[C@]1(O)C(=O)Nc2ccccc21)C(=O)NCc1ccccc1 | > 85%

tested on: Huh-7; assay: Cytotoxicity against human HuH7 cells assessed as reduction in cell viability after 48 hrs by Hoechst 33342 staining based HCS assay; type: functional; conditions: huh-7; in short: as §1

SMILES | EC50
C[C@H](O)[C@@H](NC(=O)[C@H](Cc1ccc(OCc2ccccc2)cc1)NC(=O)OC(C)(C)C)C(=O)N[C@@H](C[C@]1(O)C(=O)Nc2ccccc21)C(=O)NCc1ccccc1 | Not Active

biological target: Proteasome Macropain subunit (Homo sapiens) (UniProt P49721); assay: Inhibition of human 20S constitutive proteasome beta-2 at 50 uM using BocLRR-AMC as substrate incubated for 15 mins measured for 45 mins by fluorescence assay relative to control; conditions: not given
Sequence (P49721 whole entry): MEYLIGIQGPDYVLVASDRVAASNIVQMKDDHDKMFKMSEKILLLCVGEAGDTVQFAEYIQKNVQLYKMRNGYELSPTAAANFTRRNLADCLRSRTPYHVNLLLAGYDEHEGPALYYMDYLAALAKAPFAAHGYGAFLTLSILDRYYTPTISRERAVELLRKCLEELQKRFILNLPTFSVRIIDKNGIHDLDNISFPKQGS
In short: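 Purified human 20S proteasome (cCP or iCP), 0.3 nM, preincubated 15 min with compound (0.001-50 μM) in pH 8 buffer of 20 mM Tris-HCl, 10% glycerol, 0.005% Triton X-100, 2% DMSO. Then Boc-LRR-AMC at 50 μM was added. AMC fluorescence (ex 360/em 460 nm) was followed 45 min at 37 °C. Activity is relative to an untreated control.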

SMILES | inhibition
C[C@H](O)[C@@H](NC(=O)[C@H](Cc1ccc(OCc2ccccc2)cc1)NC(=O)OC(C)(C)C)C(=O)N[C@@H](C[C@]1(O)C(=O)Nc2ccccc21)C(=O)NCc1ccccc1 | > 85%

tested on: Fibroblast; assay: Cytotoxicity against human fibroblasts assessed as reduction in cell viability at 25 uM after 48 hrs by Hoechst 33342 staining based HCS assay; conditions: not given

SMILES | Activity
C[C@H](O)[C@@H](NC(=O)[C@H](Cc1ccc(OCc2ccccc2)cc1)NC(=O)OC(C)(C)C)C(=O)N[C@@H](C[C@]1(O)C(=O)Nc2ccccc21)C(=O)NCc1ccccc1 | Non-Toxic

tested on: MDA-MB-231; assay: Cytotoxicity against human MDA-MB-231 cells assessed as reduction in cell viability after 48 hrs by Hoechst 33342 staining based HCS assay; type: functional; conditions: Homo sapiens, MDA-MB-231, 48 h; read-out: EC50; in short: as §1

SMILES | EC50
C[C@H](O)[C@@H](NC(=O)[C@H](Cc1ccc(OCc2ccccc2)cc1)NC(=O)OC(C)(C)C)C(=O)N[C@@H](C[C@]1(O)C(=O)Nc2ccccc21)C(=O)NCc1ccccc1 | 9 µM

tested on: Caco-2; assay: Cytotoxicity against human Caco2 cells assessed as reduction in cell viability after 48 hrs by Hoechst 33342 staining based HCS assay; type: functional; conditions: Homo sapiens, Caco-2, 48 h; read-out: EC50; in short: as §1

SMILES | EC50
C[C@H](O)[C@@H](NC(=O)[C@H](Cc1ccc(OCc2ccccc2)cc1)NC(=O)OC(C)(C)C)C(=O)N[C@@H](C[C@]1(O)C(=O)Nc2ccccc21)C(=O)NCc1ccccc1 | 32 µM

biological target: T9, Proteasome component C5 (Homo sapiens) (UniProt P20618); assay: Inhibition of human 20S constitutive proteasome beta-1 at 50 uM using Z-LLE-betaNA as substrate incubated for 15 mins measured for 45 mins by fluorescence assay relative to control; conditions: not given
T9 sequence (whole entry): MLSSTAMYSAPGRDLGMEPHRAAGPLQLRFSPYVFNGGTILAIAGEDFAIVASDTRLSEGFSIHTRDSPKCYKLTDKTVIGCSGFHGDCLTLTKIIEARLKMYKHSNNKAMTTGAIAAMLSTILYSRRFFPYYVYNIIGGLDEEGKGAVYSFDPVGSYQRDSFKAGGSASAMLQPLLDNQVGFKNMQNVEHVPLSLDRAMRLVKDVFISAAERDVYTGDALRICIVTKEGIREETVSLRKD
In short: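 Human 20S constitutive proteasome, 0.3 nM, was preincubated 15 min with compound (0.001-50 μM) in pH 8 Tris-HCl 20 mM, 10% glycerol, 0.01% SDS, 2% DMSO. Z-LLE-βNA at 50 μM was added. βNA fluorescence (ex 340/em 404 nm) was monitored 45 min at 37 °C against an untreated control.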

SMILES | inhibition
C[C@H](O)[C@@H](NC(=O)[C@H](Cc1ccc(OCc2ccccc2)cc1)NC(=O)OC(C)(C)C)C(=O)N[C@@H](C[C@]1(O)C(=O)Nc2ccccc21)C(=O)NCc1ccccc1 | > 85%

Source: ChEMBL document CHEMBL4251654, “Structure-based design of human immuno- and constitutive proteasomes inhibitors” (Eur J Med Chem, 2018)
